# Published values pooled from the literature.
# Protocols differ between the studies behind these lines.
# Target: Discoidin domain-containing receptor 2 (DDR2, Homo sapiens, UniProt Q16832)
# Tested at: 1 µM
# Residues used in one study (Q16832 22-855): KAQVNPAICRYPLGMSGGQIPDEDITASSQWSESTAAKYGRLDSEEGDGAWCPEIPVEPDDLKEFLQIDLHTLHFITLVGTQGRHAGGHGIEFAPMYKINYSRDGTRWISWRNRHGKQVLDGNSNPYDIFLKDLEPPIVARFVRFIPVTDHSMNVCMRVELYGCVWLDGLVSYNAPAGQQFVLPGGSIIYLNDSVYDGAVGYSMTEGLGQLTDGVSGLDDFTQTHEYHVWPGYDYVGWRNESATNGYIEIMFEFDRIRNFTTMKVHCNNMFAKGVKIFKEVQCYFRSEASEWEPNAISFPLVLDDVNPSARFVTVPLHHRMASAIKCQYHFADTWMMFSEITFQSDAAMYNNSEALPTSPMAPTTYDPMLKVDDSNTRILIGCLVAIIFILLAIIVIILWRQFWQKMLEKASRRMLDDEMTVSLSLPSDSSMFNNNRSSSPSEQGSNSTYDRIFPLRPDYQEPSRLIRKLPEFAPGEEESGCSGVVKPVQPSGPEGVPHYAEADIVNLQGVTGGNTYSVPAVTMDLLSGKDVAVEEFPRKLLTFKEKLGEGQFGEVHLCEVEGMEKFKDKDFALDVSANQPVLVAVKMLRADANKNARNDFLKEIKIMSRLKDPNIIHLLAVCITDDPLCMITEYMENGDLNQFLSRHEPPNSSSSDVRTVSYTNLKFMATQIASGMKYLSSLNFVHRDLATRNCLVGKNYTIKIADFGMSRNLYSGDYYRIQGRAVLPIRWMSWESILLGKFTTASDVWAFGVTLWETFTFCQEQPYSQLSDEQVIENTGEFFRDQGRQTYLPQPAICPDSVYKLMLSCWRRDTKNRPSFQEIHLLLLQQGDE
Compound,test,remaining binding
CCN1CCN(Cc2ccc(C(=O)Nc3ccc(C)c(Oc4ccc5c(c4)CC(=O)N5)c3)cc2C(F)(F)F)CC1,"binding, competition with immobilised ligand",14%
Cc1cnc(Nc2ccc(C(=O)N3CCC(N4CCCC4)CC3)cc2)nc1-c1cc2ccccc2s1,"binding, competition with immobilised ligand",8%
O=C(NCC1CCOCC1)c1n[nH]cc1NC(=O)c1c(F)cccc1F,"binding, competition with immobilised ligand",100%
C=CC(=O)N1CCC(C(=O)NCC(=O)N2CCN(c3nc(-c4cnc(N)nc4C(F)F)nc(N4CCOCC4)n3)CC2)CC1,"binding, competition with immobilised ligand",83%
COc1cnc(Nc2cccc(S(N)(=O)=O)c2)nc1N1CCN(c2ccccc2)CC1,"binding, competition with immobilised ligand",66%
CS(=O)(=O)NCC[C@H](NC(=O)c1cncc2c1cnn2-c1ccc(F)cc1)c1ccnc(S(C)(=O)=O)c1,"cell-free assay, competition with immobilised ligand",100%
O=C(NCCCN1CCOCC1)c1ccc(Nc2nccc(-c3cc4ccccc4s3)n2)cc1,"binding, competition with immobilised ligand",43%
O=C(O)c1cc(-c2ccc(C3CCNCC3)cc2)c2ccc(-c3ccc(C(F)(F)F)cc3)cc2c1,"cell-free assay, competition with immobilised ligand",100%
O=C(c1ccc(Nc2ncc(Cl)c(-c3cc4ccccc4s3)n2)cc1)N1CCC(N2CCCC2)CC1,"binding, competition with immobilised ligand",23%
Nc1ncc2c(n1)-c1c([nH]c3ccc(C#CC4CC4)cc13)CCCC2,"binding, competition with immobilised ligand",80%
N[C@@H]1CCN(c2nccc(-c3cnn4ncccc34)n2)C1,binding,100%
CC(=O)C1=C(C)N(c2cccc(C(F)(F)F)c2)C(=O)N[C@@H]1c1ccc(C#N)nc1,"cell-free assay, competition with immobilised ligand",87.6%
CN(C)c1nccc(-c2cnc3ncccn23)n1,binding,84%
CCCOc1ccc([C@H]2[C@H](C(=O)O)[C@@H](c3ccc4c(c3)OCO4)CN2CC(=O)Nc2c(CC)cccc2CC)cc1,"cell-free assay, competition with immobilised ligand",71%
c1cnn2ncc(-c3ccnc(N4CCC45COC5)n3)c2c1,binding,83%
Cn1nc(C(F)(F)F)cc1-c1cnc(N2CCc3cc(S(=O)(=O)Nc4c(F)cc(Cl)cc4F)cc(N4CCCC4=O)c32)nc1,"cell-free assay, competition with immobilised ligand",80%
F[C@@H]1CCN(c2nccc(-c3cnn4ncccc34)n2)C1,binding,91%
CN(C)CC#Cc1ccc(OCCCc2sc(N3CCc4cccc(C(=O)Nc5nc6ccccc6s5)c4C3)nc2C(=O)O)c(F)c1,"cell-free assay, competition with immobilised ligand",83%
COc1ccnn2ncc(-c3ccnc(N(C)C)n3)c12,binding,67%
CNC(=O)[C@@H]1CC[C@@H](n2c(-c3ccc4cnccc4c3)nc3ccc(C(=O)NCc4cccc(C(N)=O)c4)cc32)C1,"binding, competition with immobilised ligand",93%
